The text below walks through data of ChEMBL document CHEMBL3526106, “Cytochrome P450 regulation by α-tocopherol in Pxr-null and PXR-humanized mice” (Drug Metab Dispos, 2013).

The test system of data set [1] is Mus musculus. The experiment in a line: Drug level in male PXR-humanized mouse treated with 500 mg/kg for 7 to 14 days dosed through vitamin E-deficient base diet by UPLC-ESI-QTOFMS method based metabolomics analysis. Conditions: in vivo, po. The format is ADME, organism-based. Also noted: dose 500 mg/kg.
For data set [2], the system named is Mus musculus. The experiment in a line: Drug level in male PXR null mouse treated with 500 mg/kg for 7 to 14 days dosed through vitamin E-deficient base diet by UPLC-ESI-QTOFMS method based metabolomics analysis. Particulars: in vivo, po. The format is ADME, organism-based. More on the design: dose 500 mg/kg.
In data set [3] the test system is Mus musculus. The experiment in a line: Drug level in male wild type mouse treated with 500 mg/kg for 7 to 14 days dosed through vitamin E-deficient base diet by UPLC-ESI-QTOFMS method based metabolomics analysis. Type of data set: ADME, organism-based. More on the design: dose 500 mg/kg. Particulars: in vivo, po.
The subject of data set [4] is Cyp2c29. The experiment in a line: Induction of Cyp2c29 gene expression in male PXR null mouse liver at 50 mg/kg dosed through gavage daily for 4 days by qPCR method. Particulars: po, read-out: FC. For orientation: Real-time PCR tracks product formation cycle by cycle.
Data set [5] relates to Mus musculus. The experiment in a line: Reduction in Ugt1a6b gene expression in PXR-humanized mouse liver at 10 mg/kg dosed through gavage daily for 4 days by qPCR method. Conditions: in vivo, po, 96 h.
The subject of another data set is Ugt2b34. Kind of data set: Induction of Ugt2b34 gene expression in wild type mouse liver at 50 mg/kg dosed through gavage daily for 4 days by qPCR method. The format is ADME, organism-based. More on the design: dose 50 mg/kg. Particulars: po, read-out: FC.
The subject of a further data set is Cyp2b10. Kind of data set: Induction of Cyp2b10 gene expression in wild type mouse liver at 50 mg/kg dosed through gavage daily for 4 days by qPCR method. The format is ADME, organism-based. More on the design: dose 50 mg/kg. Conditions: po, read-out: FC.
The test system of data set [6] is Ugt1a10. The experiment in a line: Induction of Ugt1a10 gene expression in PXR null mouse liver at 50 mg/kg dosed through gavage daily for 4 days by qPCR method. Also noted: dose 50 mg/kg. Type of data set: ADME, organism-based. Conditions: po, read-out: FC.
For data set [7], the system named is Ugt1a10. Kind of data set: Induction of Ugt1a10 gene expression in wild type mouse liver at 50 mg/kg dosed through gavage daily for 4 days by qPCR method. More on the design: dose 50 mg/kg. Particulars: po, read-out: FC. Type of data set: ADME, organism-based.
The next data set concerns Ugt1a9. Kind of data set: Induction of Ugt1a9 gene expression in wild type mouse liver at 50 mg/kg dosed through gavage daily for 4 days by qPCR method. Type of data set: ADME, organism-based. More on the design: dose 50 mg/kg. Conditions: po, read-out: FC.
In data set [8] the target is T1, PXR (Nuclear receptor subfamily 1 group I member 2) (Mus musculus, UniProt O54915).
T1 sequence (O54915 whole entry): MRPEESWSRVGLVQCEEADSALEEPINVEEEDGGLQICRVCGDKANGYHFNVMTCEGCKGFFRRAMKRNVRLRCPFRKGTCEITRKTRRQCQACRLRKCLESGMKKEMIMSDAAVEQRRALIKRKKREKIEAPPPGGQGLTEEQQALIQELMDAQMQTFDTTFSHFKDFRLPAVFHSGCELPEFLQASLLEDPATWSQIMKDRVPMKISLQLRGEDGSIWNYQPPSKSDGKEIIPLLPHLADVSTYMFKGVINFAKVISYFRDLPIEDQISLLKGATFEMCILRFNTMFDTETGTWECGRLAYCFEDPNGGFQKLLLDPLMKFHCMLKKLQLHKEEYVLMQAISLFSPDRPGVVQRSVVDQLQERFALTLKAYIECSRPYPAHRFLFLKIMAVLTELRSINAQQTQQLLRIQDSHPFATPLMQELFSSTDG
The experiment in a line: Activation of mouse PXR expressed in human HepG2 cells at 10 uM after 24 hrs by firefly luciferase DR3 reporter gene assay. The format is ADME, cell-based. Conditions: human HepG2 cells expressing mouse PXR, read-out: FC. The method in brief:
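HepG2 cells grown in DMEM + 10% FBS were transfected with 10 ng mouse PXR, 100 ng DR3 firefly luciferase reporter and 2 ng Renilla pRL-SV40. Compound in DMSO was added 24 h after transfection and left for 24 h. Dual luciferase was then read, firefly normalized to Renilla per well, and expressed as fold over DMSO control.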
Background: In a reporter assay the amount or activity of a reporter protein is the signal.

The next data set relates to Ugt1a1. The experiment in a line: Induction of Ugt1a1 gene expression in wild type mouse liver at 50 mg/kg dosed through gavage daily for 4 days by qPCR method. Type of data set: ADME, organism-based. Also noted: dose 50 mg/kg. Particulars: po, read-out: FC.
The next data set deals with Cyp2c55. The experiment in a line: Induction of Cyp2c55 gene expression in wild type mouse liver at 50 mg/kg dosed through gavage daily for 4 days by qPCR method. More on the design: dose 50 mg/kg. Conditions: po, read-out: FC. Type of data set: ADME, organism-based.
Data set [9] deals with Cyp2c29. Kind of data set: Induction of Cyp2c29 gene expression in wild type mouse liver at 50 mg/kg dosed through gavage daily for 4 days by qPCR method. Type of data set: ADME, organism-based. More on the design: dose 50 mg/kg. Particulars: po, read-out: FC.
Another data set concerns Ugt2b5. Kind of data set: Induction of Ugt2b5 gene expression in wild type mouse liver at 50 mg/kg dosed through gavage daily for 4 days by qPCR method. Type of data set: ADME, organism-based. More on the design: dose 50 mg/kg. Conditions: po, read-out: FC.
Data set [10] has as its system Mus musculus. Kind of data set: Reduction in Ugt1a6a gene expression in PXR-humanized mouse liver at 10 mg/kg dosed through gavage daily for 4 days by qPCR method. Conditions: in vivo, po, 96 h.
The subject of another data set is Cyp3a11. Kind of data set: Induction of Cyp3a11 gene expression in wild type mouse liver at 50 mg/kg dosed through gavage daily for 4 days by qPCR method. The format is ADME, organism-based. Conditions: po, read-out: FC. Also noted: dose 50 mg/kg.
In data set [11] the test system is Mus musculus. Kind of data set: Reduction in Ugt1a6b gene expression in wild type mouse liver at 50 mg/kg dosed through gavage daily for 4 days by qPCR method. The format is ADME, organism-based. Also noted: dose 50 mg/kg. Conditions: in vivo, po, 96 h.

Consider `CN1CC(=O)NC1=N` [CREATININE], for which the Drug metabolism entry in the data set on Mus musculus [1], in the data set with Mus musculus [2] and with Mus musculus [3] was “metabolite_detected” each time.
For the compound `CC(=O)[C@H]1[C@H](C#N)C[C@H]2[C@@H]3CC=C4C[C@@H](O)CC[C@]4(C)[C@H]3CC[C@@]21C` [PREGNENOLONE CARBONITRILE], the fold induction at 96 h in the data set on Cyp2c29 [4] is 1.6; with Ugt2b34, 3.2; in the data set with Cyp2b10 it was 160; with Ugt1a10 [6], 1.8; in the data set with Ugt1a10 [7], 2.8; in the data set on Ugt1a9, 9.4. Further, the fold induction at 96 h in the data set on Ugt1a1 was determined as 3.1; in the data set with Cyp2c55, 303; in the data set with Cyp2c29 [9], 9.2; in the data set with Ugt2b5, 1.4; in the data set with Cyp3a11 it was 20.9. Moreover, the “fold change (FC)” value in the data set with Mus musculus [5] was determined as 1.8; in the data set with Mus musculus [10], 2; in the data set with Mus musculus [11], 1.3. In data set [8], the fold induction at 24 h, 10 µM stood at 9.5.
